Source: PubChem
sPLA2-III inh – Inhibits HGIII-sPLA2 liposome hydrolysis, primary screen; Q9NZ20; QFRET BODIPY PC-A2 liposome hydrolysis, fluorescence; inhibition, % at 12.2 µM; 0.56% of 370,000 active; AID 743126;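 active means inhibition above mean plus 3 SD of compounds lying within the high and low control bounds, cut at about 19% in these data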;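 further: 0% = median of test compound wells and 100% = no enzyme DMSO wells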
ASAP1 inh – ASAP1 ArfGAP inhibition; ASAP1-stimulated ARF1 GTP hydrolysis, GDP FP detection; AID 624377; inhibition, % at 16.5 µM; 0.19% of 360,000 active; in the data active means inhibition above about 25%;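 further: 0% = vehicle with enzyme and substrate and 100% = no enzyme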
PLCg1 inh – PLC-gamma1 (human) inhibition, primary screen | 0.84% of 370,000 active | P19174 | inhibition, % at 12.2 µM | purified PLC-gamma1, fluorogenic substrate, fluorescence
PLC-beta3 inh – blocks human PLC-beta3 enzyme activity | Purified PLC-beta3, fluorogenic substrate, fluorescence | 0.18% of 370,000 active | Q01970 | inhibition, % at 12.2 µM; in the data active means inhibition above about 11%;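 further: 0% = median of compound wells on plate and 100% = full blocker control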
Target sequence (Q01970 whole entry, looked up): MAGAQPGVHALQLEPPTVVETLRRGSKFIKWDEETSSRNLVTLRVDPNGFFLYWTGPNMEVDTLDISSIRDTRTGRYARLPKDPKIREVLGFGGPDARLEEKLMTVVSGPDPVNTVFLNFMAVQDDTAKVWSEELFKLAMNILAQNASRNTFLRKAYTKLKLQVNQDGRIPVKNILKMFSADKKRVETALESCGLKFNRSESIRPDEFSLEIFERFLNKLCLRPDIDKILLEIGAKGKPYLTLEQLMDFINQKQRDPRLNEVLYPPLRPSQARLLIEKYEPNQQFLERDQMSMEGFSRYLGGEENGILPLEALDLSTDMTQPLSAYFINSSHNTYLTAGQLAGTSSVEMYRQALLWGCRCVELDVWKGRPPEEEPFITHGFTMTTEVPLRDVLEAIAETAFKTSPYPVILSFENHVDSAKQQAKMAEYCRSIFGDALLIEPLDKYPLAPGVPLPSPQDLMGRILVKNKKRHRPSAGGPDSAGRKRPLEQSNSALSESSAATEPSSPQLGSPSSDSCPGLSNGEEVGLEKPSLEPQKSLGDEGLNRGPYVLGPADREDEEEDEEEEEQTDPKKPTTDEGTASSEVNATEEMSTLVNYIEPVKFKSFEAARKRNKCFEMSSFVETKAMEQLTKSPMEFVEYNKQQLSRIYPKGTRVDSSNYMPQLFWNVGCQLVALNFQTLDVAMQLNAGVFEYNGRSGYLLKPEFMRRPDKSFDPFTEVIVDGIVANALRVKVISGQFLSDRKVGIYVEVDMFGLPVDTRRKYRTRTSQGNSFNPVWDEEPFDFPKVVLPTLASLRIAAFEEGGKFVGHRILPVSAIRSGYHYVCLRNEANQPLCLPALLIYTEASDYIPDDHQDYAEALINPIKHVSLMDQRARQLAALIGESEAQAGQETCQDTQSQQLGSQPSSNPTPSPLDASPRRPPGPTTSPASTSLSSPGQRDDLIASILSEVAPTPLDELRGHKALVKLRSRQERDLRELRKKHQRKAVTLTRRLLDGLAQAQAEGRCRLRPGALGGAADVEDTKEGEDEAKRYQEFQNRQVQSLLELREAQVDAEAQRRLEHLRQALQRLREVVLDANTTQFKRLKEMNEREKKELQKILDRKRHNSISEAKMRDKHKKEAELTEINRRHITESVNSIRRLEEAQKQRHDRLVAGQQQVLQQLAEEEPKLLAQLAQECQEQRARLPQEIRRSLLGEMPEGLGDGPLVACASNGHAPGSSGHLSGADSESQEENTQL
ARFGAP1 inh – rat ARFGAP1 inhibition. Q62848. Arfgap1-stimulated ARF1 GTP hydrolysis, GDP FP detection. inhibition, % at 16.5 µM. 0.26% of 360,000 active. AID 651572;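 active means inhibition above a per-plate limit, mean inhibition of low control wells plus 3 SD, cut at about 25% in these data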;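 further: 0% = DMSO wells with enzyme and 100% = wells lacking Arfgap1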
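Repeats: one replicate per compound; assay system: rat Arfgap1 catalytic domain, aa 1-136; times: enzyme reaction 120 min at 25 °C after 20 min preincubation; detection: FP of antibody-bound GDP Alexa 633 tracer, ex 620/em 688 nm; benchmarks: high control wells lacking Arfgap1, low control full reaction with DMSO; reagent: human ARF1(Δ1-17)-GTP substrate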
PLCgamma1 ctr – inhibits human PLC-gamma1 in PLC-beta3 counter-screen; shares compounds with PLCg1 inh; 3.1% of 3,300 active; inhibition, % at 12.3 µM; purified PLC-gamma1, fluorogenic substrate, fluorescence
PLCbeta3 conf – human PLC-beta3 inhibition, confirmation. shares compounds with PLCg1 inh. purified PLC-beta3, fluorogenic substrate fluorescence. inhibition, % at 12.3 µM. 1% of 3,300 active. AID 743261; in the data active means inhibition above about 11%
Starred values were filed as active, the others as inactive; / = no result shown. The list is not random: actives were taken first. Their share in the collection is about 1.9%. Unless noted, no stated cut-off is given here; in the data, active means inhibition above about 9.5%; inactive means the rest.

SMILES	sPLA2-III inh	ASAP1 inh	PLCg1 inh	PLC-beta3 inh	ARFGAP1 inh	PLCgamma1 ctr	PLCbeta3 conf
COCCN1C(=O)Cc2c1nc(N)c1c(N)nc(N3CCN(c4ccc(F)cc4)CC3)c(C#N)c21	18	1	-182	-263	3	/	/
Fc1ccc(-[n+]2nc(Nc3ccccc3)sc2-c2c(Cl)cccc2Cl)cc1	3	-10	11*	15*	9	4	-18
COc1ccc(S(=O)(=O)N2CCCCCC2)cc1C(=O)N(C)CC(=O)Nc1ccccc1Br	9	18	10*	-4	-12	0	1
NNc1nc(-c2ccccc2)c2cc(Br)ccc2n1	12	1	-47	-69	5	/	/
Cc1onc(-c2ccccc2Cl)c1C(=O)OCn1nnc2ccccc2c1=O	2	25	11*	3	2	-3	1
CCOc1ccc(S(=O)(=O)Nc2c(C)n(C)n(-c3ccccc3)c2=O)cc1	-8	-13	-1	-2	-3	/	/
CC1(C(=O)NS(=O)(=O)c2ccccc2Cl)CCN1C(=O)Cc1ccccc1Cl (stereo not given)	-2	-3	12*	6	-7	-3	0
CCC(NC(=O)C1CCCN(c2ncccn2)C1)c1ccccc1 (stereo not given)	-1	/	-9	-11	/	/	/
CCn1c(=O)n(CC(=O)N2CCCC2)c(=O)c2ccccc21	0	/	-2	-5	/	/	/
Cc1cc(C)nc(SCc2nnc(SCC(=O)Nc3nc(-c4ccccc4)cs3)n2-c2ccccc2)n1	0	-1	11*	7	-1	-3	0
O=C(c1cccc(C(F)(F)F)c1)N1CCOC12CCN(c1ncc(C(F)(F)F)cc1Cl)CC2	16	-7	11*	2	-21	-5	-3
Cn1ccnc1SCC(=O)N(C1CCCCC1)C1CCCCC1	0	10	-1	-2	13	/	/
O=C(CN1CCN(C(=O)c2ccccc2)CC1)Nc1ccccc1	3	0	4	2	3	/	/
COc1ccc2c(c1)[C@@]1(NCCc3c1[nH]c1ccc(OC)cc31)C(=O)N2	-1	/	-1	-3	/	/	/
CC(C)CN1C(=O)C(=O)N(CC(=O)Nc2cc(Cl)ccc2Oc2ccccc2)C1=O	-21	-2	20*	3	-2	7	10
O=C(O)c1ccc(-n2nnnc2SCc2cccc(Br)c2)cc1	9	-6	1	-3	-5	/	/
Cc1ccc(C(=O)CSc2nnnn2-c2ccccc2)o1	-52	-1	11*	-1	-1	-5	1
NS(=O)(=O)c1cccc(NC(=O)COC(=O)C2CCN(S(=O)(=O)c3cccs3)CC2)c1	10	5	9.7*	-8	2	0	-4
CN(CC(=O)N1CCN(Cc2ccccc2)CC1)S(=O)(=O)c1cccc2nsnc12	7	-2	11*	10	2	-6	-3
CCCC1CCC2(CC1)CCC2OC(=S)Nc1cccc(Cl)c1 (stereo not given)	10	/	2	-2	/	/	/
CN(Cc1cn(-c2ccccc2)nc1-c1cc2ccccc2o1)C(=O)CCC(=O)O	-19	9	10*	0	-9	-6	-3
Cc1nn(CC(=O)O)c(C)c1Cl	0	-8	11*	4	2	-7	-3
CCn1c(=O)cc(SCC(=O)N(C)Cc2ccccc2)c2ccccc21	0	-1	2	-4	16	/	/
NCCCC[C@@H](C(=O)N1CCNCC1)n1cc([C@@H](N)CO)nn1	0	0	5	12*	-7	-7	-4
Cc1ccc(C)c(S(=O)(=O)N2CCC(c3nc4c(nnn4Cc4ccc(F)cc4)c(=O)[nH]3)CC2)c1	-37	8	7	-2	8	/	/
SMILES	sPLA2-III inh	ASAP1 inh	PLCg1 inh	PLC-beta3 inh	ARFGAP1 inh	PLCgamma1 ctr	PLCbeta3 conf
COc1c(Cl)cc(Cl)cc1CNCc1ccccc1	-5	-1	11*	11	5	-7	-3
Cc1ccc(/C=N/N2C(=S)SC(C)(C)C2N(O)C(=O)Nc2ccc([N+](=O)[O-])cc2)cc1 (stereo not given)	-14	5	3	2	-9	/	/
OC(c1ccccc1)(c1ccccc1)C1CCN(CCCOc2cccc(Cl)c2)CC1	-16	4	6	-2	-1	/	/
CCc1ccc(C2(C)SC(NC(C)=O)=NN2C(C)=O)cc1 (stereo not given)	10	-4	13*	7	0	-1	1
CC(=O)O[C@@H]1C=C[C@@H](C#Cc2ccc(C(C)(C)C)cc2)O[C@@H]1COC(=O)Nc1ccccc1	-17	-1	2	7	9	/	/
N#C/C(=C\Nc1ccc2cn[nH]c2c1)c1nc(-c2ccccc2)cs1	3	2	-2	1	-4	/	/
COc1ccc(CNCC(O)(c2ccccc2)c2ccccc2)cc1	-11	8	19*	-1	-2	-4	-1
CCCCNS(=O)(=O)CC1NCc2ccc(C)cc21 (stereo not given)	0	/	-7	-8	/	/	/
C=CC[C@]12C[C@@]3(O[C@H](c4ccc(C(F)(F)F)cc4)N=C3C[C@H](c3ccc(OC)cc3)[C@H]1C)N(Cc1ccncc1)C2=O	-4	3	-3	-2	-5	/	/
CC(C)c1ccc(S(=O)(=O)N2CCN(C(=O)CCNS(=O)(=O)c3ccccc3F)CC2)cc1	-26	15	18*	0	-1	-6	-1
CCn1c(-c2ccc3ncccc3c2)n[nH]c1=S	7	6	2	2	2	/	/
CCN(CC)C(=O)[C@H]1C[C@@H]2[C@H](C[C@@H](c3ccccc3)[C@H]1C)N(c1ccc(F)cc1)C(=O)N2CCCOc1ccccc1	-10	-16	0	-6	4	/	/
NC1=NC2(CCN(Cc3ccccc3)CC2)n2c(nc3ccccc32)N1	2	5	12*	4	-1	-2	-5
CCOC(=O)C1=NOC(C(=O)NC2CCCC2)(C(=O)C2CC2)C1 (stereo not given)	8	/	-2	-2	/	/	/
CCCCC1CCC(c2nc(-c3ccccn3)no2)CC1 (stereo not given)	7	5	9.8*	3	11	-4	-4
C[C@@H](NC(=O)C[C@H]1CC[C@H]2[C@@H](COc3ccc(NC(=O)Nc4ccccc4)cc3C(=O)N2C)O1)c1ccccc1	-19	/	12*	3	/	4	8
